{"source": "ChEMBL document CHEMBL1136055", "about": "“3-Heteroaryl-2-pyridones: benzodiazepine site ligands with functional delectivity for alpha 2/alpha 3-subtypes of human GABA(A) receptor-ion channels” (J Med Chem, 2002)", "key": {"[1]": {"target": "GABA-A receptor; alpha-1/beta-3/gamma-2 (Homo sapiens) (UniProt P14867+P18507+P28472)", "experiment": "Modulatory effect on coapplication with GABA at human Gamma-aminobutyric acid A receptor alpha-1-beta-3-gamma-2 in Xenopus oocyte.", "method_in_brief": "(§1)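 Two-electrode voltage clamp of Xenopus oocytes transiently expressing human α1, α2 or α3 β3γ2S receptors. Test compound is co-applied with GABA at its EC20 (GABA range 4-30 µM). Result is the % change in GABA current, mean (SEM), n = 3-7, at the stated test compound concentration (µM).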"}, "[2]": {"target": "T1, GABA-A receptor; alpha-1/beta-3/gamma-2 (Homo sapiens, UniProt P14867+P18507+P28472)", "T1 sequence (P14867 whole entry)": "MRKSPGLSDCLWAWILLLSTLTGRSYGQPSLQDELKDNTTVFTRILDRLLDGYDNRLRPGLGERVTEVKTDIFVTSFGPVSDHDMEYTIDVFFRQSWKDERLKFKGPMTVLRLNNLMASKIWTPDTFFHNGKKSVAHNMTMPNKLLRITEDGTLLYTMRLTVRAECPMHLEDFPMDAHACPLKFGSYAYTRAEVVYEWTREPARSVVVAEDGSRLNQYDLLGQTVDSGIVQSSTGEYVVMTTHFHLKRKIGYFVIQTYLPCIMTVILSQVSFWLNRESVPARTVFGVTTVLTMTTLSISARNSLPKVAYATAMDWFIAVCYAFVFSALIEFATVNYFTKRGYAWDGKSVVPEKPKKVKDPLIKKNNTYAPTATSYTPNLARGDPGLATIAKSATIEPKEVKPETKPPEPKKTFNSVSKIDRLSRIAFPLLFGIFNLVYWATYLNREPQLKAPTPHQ", "T1 sequence (P18507 whole entry)": "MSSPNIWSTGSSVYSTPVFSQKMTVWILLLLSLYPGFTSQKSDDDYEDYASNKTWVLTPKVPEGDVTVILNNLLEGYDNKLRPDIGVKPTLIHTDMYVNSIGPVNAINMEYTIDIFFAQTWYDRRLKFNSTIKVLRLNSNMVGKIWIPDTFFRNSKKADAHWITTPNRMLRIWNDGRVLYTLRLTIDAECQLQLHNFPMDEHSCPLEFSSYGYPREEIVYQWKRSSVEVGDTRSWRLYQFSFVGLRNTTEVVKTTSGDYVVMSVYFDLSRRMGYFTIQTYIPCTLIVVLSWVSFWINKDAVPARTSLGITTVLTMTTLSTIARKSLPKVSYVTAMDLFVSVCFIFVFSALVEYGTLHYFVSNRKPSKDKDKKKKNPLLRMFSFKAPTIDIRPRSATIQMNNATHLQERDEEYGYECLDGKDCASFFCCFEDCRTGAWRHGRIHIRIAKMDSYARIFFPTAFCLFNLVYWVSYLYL", "T1 sequence (P28472 whole entry)": "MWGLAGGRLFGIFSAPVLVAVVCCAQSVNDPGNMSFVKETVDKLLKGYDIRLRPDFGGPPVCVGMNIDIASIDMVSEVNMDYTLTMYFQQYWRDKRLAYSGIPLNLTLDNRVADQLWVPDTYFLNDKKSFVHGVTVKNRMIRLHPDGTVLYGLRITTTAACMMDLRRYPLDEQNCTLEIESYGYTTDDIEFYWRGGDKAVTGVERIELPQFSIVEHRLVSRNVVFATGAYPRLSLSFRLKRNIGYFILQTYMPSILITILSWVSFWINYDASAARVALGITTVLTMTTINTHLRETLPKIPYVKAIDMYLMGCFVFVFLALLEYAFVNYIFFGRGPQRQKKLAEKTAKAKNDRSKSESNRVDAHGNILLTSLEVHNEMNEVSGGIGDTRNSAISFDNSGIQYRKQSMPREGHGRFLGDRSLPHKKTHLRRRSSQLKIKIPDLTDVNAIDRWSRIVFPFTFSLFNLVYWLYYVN", "experiment": "Inhibition of [3H]Ro-151788 binding to human GABA A receptor (alpha-1-beta-3-gamma-2) stably expressed in L(tk-) cells.", "assay_type": "cell-based"}, "[3]": {"target": "GABA-A receptor; alpha-2/beta-3/gamma-2 (Homo sapiens) (UniProt P18507+P28472+P47869)", "experiment": "Modulatory effect on coapplication with GABA at human Gamma-aminobutyric acid A receptor alpha-2-beta-3-gamma-2 expressed inXenopus oocytes", "assay_type": "cell-based", "settings": "Oocyte", "method_in_brief": "as §1"}, "[4]": {"target": "T2, GABA-A receptor; alpha-3/beta-3/gamma-2 (Homo sapiens, UniProt P18507+P28472+P34903)", "T2 sequence (P18507 whole entry)": "T1 sequence (P18507 whole entry)", "T2 sequence (P28472 whole entry)": "T1 sequence (P28472 whole entry)", "T2 sequence (P34903 whole entry)": "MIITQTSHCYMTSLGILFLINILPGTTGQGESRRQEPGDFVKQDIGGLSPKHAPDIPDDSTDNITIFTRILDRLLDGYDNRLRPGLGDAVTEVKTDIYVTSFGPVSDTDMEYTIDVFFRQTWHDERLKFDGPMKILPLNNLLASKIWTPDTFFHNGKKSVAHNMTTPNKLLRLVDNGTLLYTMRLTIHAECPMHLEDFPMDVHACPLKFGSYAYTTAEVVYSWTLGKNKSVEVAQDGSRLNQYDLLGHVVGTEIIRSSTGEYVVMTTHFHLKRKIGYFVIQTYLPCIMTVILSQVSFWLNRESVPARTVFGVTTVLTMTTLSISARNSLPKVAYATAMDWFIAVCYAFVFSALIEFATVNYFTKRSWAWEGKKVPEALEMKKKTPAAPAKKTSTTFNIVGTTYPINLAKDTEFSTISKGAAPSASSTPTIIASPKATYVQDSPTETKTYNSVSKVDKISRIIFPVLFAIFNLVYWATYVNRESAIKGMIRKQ", "experiment": "Binding affinity by displacement of [3H]Ro-151788 from recombinant human gamma-aminobutyric-acid A receptor alpha3,beta3,gamma2 stably expressed in L cells", "assay_type": "cell-based", "method_in_brief": "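Competition binding against [3H]Ro15-1788 on cloned human α1/α2/α3/α5 β3γ2S receptors stably expressed in L(tk-) cells. Six to eight test concentrations spaced in half-log steps. Ki given as mean (SEM), n = 3-5, reported to two significant figures.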"}, "[5]": {"target": "GABA-A receptor; alpha-3/beta-3/gamma-2 (Homo sapiens) (UniProt P18507+P28472+P34903)", "experiment": "Modulatory effect on coapplication with GABA at human Gamma-aminobutyric acid A receptor alpha-3-beta-3-gamma-2 in Xenopus oocytes.", "assay_type": "cell-based", "settings": "Oocyte", "method_in_brief": "as §1"}}, "data": [{"smiles": "COc1ccc(-c2cc(-c3nc(C)cs3)c(=O)n(C)c2-c2ccncc2)cc1", "values": [{"measurement": "percent modulation of GABA EC20 response", "setting": "[1]", "result": 7, "unit": "%"}, {"measurement": "Ki", "setting": "[2]", "result": 17, "unit": "nM"}, {"measurement": "percent modulation of GABA EC20 response", "setting": "[3]", "result": 80, "unit": "%"}, {"measurement": "Ki", "setting": "[4]", "result": 3.4, "unit": "nM"}, {"measurement": "percent modulation of GABA EC20 response", "setting": "[5]", "result": 43, "unit": "%"}]}, {"smiles": "COc1ccc(-c2cc(-c3nc(C)cs3)c(=O)n(C)c2-c2ccnnc2)cc1", "values": [{"measurement": "percent modulation of GABA EC20 response", "setting": "[1]", "result": 7, "unit": "%"}, {"measurement": "Ki", "setting": "[2]", "result": 17, "unit": "nM"}, {"measurement": "percent modulation of GABA EC20 response", "setting": "[3]", "result": 33, "unit": "%"}, {"measurement": "Ki", "setting": "[4]", "result": 4.1, "unit": "nM"}, {"measurement": "percent modulation of GABA EC20 response", "setting": "[5]", "result": 34, "unit": "%"}]}]}
